From article PMC9055496 (RSC Advances, 2020)
Entries after “also recorded” stand apart in the source; their conditions may differ. Like-named read-outs stand apart in the source and are kept apart here.

How the values were obtained:
[1] = cited from earlier work
[2] = Total cumulative excretion in three routes; assay type: in vivo, Sprague-Dawley rats; settings: rat, oral 50 mg kg^−1, unchanged drug
In short: (§1)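 Male Sprague-Dawley rats (220 ± 20 g), fasted 12 h, given 50 mg kg−1 by gavage in 0.5% CMC-Na (n = 5/group). Urine and feces were collected in metabolic cages at intervals to 48 h; feces were air-dried, weighed and homogenised in saline. Bile-duct-cannulated rats (ether anaesthesia) were dosed after recovery, with bile collected every 2 h to 12 h. Unchanged drug was measured by UHPLC-MS/MS (positive ESI MRM, internal standard; LLOQ 0.005 μg mL−1).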

[3] = cited from earlier work; remark: listed apart in the source
[4] = Fecal excretion of unchanged drug in rats after a single oral dose; assay type: in vivo, Sprague-Dawley rats; settings: rat; for Time period of highest fecal excretion ratio: oral 50 mg kg^−1; for Cumulative amount in feces: n = 5, mean ± SD; for Accumulative fecal excretion, share of the total dose: unchanged drug
In short: as §1

[5] = assay type: in vivo, Sprague-Dawley rats; settings: for Cumulative amount in bile: bile duct cannulated rat, n = 5, mean ± SD; for Cumulative biliary excretion, share of the dose: rat, oral 50 mg kg^−1, during 12 h, unchanged drug
In short: as §1

[6] = cited from earlier work; remark: listed apart in the source
[7] = Urinary excretion of unchanged drug in rats after a single oral dose; assay type: in vivo, Sprague-Dawley rats; settings: rat; for Time period of highest urinary excretion ratio: oral 50 mg kg^−1; for Cumulative amount in urine: n = 5, mean ± SD; for Cumulative urinary excretion, share of the total dose: oral 50 mg kg^−1, during 48 h, unchanged drug
In short: as §1

[8] = cited from earlier work; remark: listed apart in the source
[9] = assay type: in vivo, Sprague-Dawley rats; settings: for Number of metabolites detected and tentatively identified: rat bile, urine, plasma and feces, oral 100 mg kg^−1; for Metabolic stability, comparison in words: rat in vivo metabolite profile, HFBA vs HPABA, R-HFBA vs S-HFBA
In short: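 Fasted male Sprague-Dawley rats (n = 5/group) received a single 100 mg kg−1 gavage in 0.5% CMC-Na. Urine and feces were collected 0–24 h in metabolic cages, heparinised plasma at 0.5, 3 and 6 h, and bile 0–12 h from bile-duct-catheterised rats. Feces were powdered and sonicated in methanol for 30 min. Analysis was by UHPLC-FT-ICR-MS, positive ESI, m/z 50–1000, with MS/MS at 10 eV.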

[10] = rats, oral (oral or intravenous) administration of each enantiomer

Row | Compound | Total cumulative excretion in three routes, share of the dose [2] [%] | Antiplatelet aggregation activity compared with aspirin [3] | Time period of highest fecal excretion ratio [4] [h] | Cumulative amount in feces ([4]; oral 50 mg kg^−1, 2 h) [µg] | Cumulative amount in feces ([4]; oral 50 mg kg^−1, 4 h) [µg] | Cumulative amount in feces ([4]; oral 50 mg kg^−1, 6 h) [µg] | Cumulative amount in feces ([4]; oral 50 mg kg^−1, 8 h) [µg] | Cumulative amount in feces ([4]; oral 50 mg kg^−1, 10 h) [µg] | Cumulative amount in feces ([4]; oral 50 mg kg^−1, 12 h) [µg] | Cumulative amount in feces ([4]; oral 50 mg kg^−1, 24 h) [µg] | Cumulative amount in feces ([4]; oral 50 mg kg^−1, 36 h) [µg] | Cumulative amount in feces ([4]; oral 50 mg kg^−1, 48 h) [µg] | Accumulative fecal excretion, share of the total dose ([4]; oral 50 mg kg^−1, 48 h) [%] | Cumulative amount in bile ([5]; oral 50 mg kg^−1, 2 h) [µg] | Cumulative amount in bile ([5]; oral 50 mg kg^−1, 4 h) [µg] | Cumulative amount in bile ([5]; oral 50 mg kg^−1, 6 h) [µg] | Cumulative amount in bile ([5]; oral 50 mg kg^−1, 8 h) [µg] | Cumulative amount in bile ([5]; oral 50 mg kg^−1, 10 h) [µg] | Cumulative amount in bile ([5]; oral 50 mg kg^−1, 12 h) [µg] | Number of metabolites detected and tentatively identified [9] | also measured
1 | CC(O)C(=O)Nc1ccc(C(F)(F)F)cc1C(=O)O (stereo not shown) [R-HFBA, 2-(2-Hydroxypropanamido)-5-trifluoromethyl benzoic acid] | 65.8 | superior to aspirin | 6 to 8 | 6.300 ± 1.60 | 11.00 ± 3.50 | 254.1 ± 400 | 1216 ± 518 | 1980 ± 512 | 2362 ± 629 | 2687 ± 598 | 2782 ± 635 | 2817 ± 626 | 25.6 | 185.3 ± 8.20 | 531.7 ± 95.4 | 783.1 ± 56.6 | 925.9 ± 68.1 | 1075 ± 62.6 | 1239 ± 54.6 | 7 | AUC compared with S-HFBA [1, 10]: greater; also recorded: larger; Clearance (CL) compared with S-HFBA [1, 10]: significantly lower; t1/2 compared with S-HFBA [1, 10]: greater; also recorded: longer; Cumulative biliary excretion, share of the dose [5]: 11.3%; Gastrointestinal toxicity compared with aspirin [6]: less; Time period of highest urinary excretion ratio [7]: 0 to 2 h; Cumulative amount in urine ([7]; oral 50 mg kg^−1, 2 h): 2747 ± 332 µg; Cumulative amount in urine ([7]; oral 50 mg kg^−1, 4 h): 3149 ± 292 µg; Cumulative amount in urine ([7]; oral 50 mg kg^−1, 6 h): 3309 ± 457 µg; Cumulative amount in urine ([7]; oral 50 mg kg^−1, 8 h): 3894 ± 504 µg; Cumulative amount in urine ([7]; oral 50 mg kg^−1, 10 h): 4010 ± 450 µg; Cumulative amount in urine ([7]; oral 50 mg kg^−1, 12 h): 4117 ± 435 µg; Cumulative amount in urine ([7]; oral 50 mg kg^−1, 24 h): 4333 ± 518 µg; Cumulative amount in urine ([7]; oral 50 mg kg^−1, 36 h): 4394 ± 485 µg; Cumulative amount in urine ([7]; oral 50 mg kg^−1, 48 h): 4425 ± 478 µg; Cumulative urinary excretion, share of the total dose [7]: 40.2%; Anti-inflammatory activity compared with aspirin [8]: superior to aspirin; Metabolic stability, comparison in words [9]: more metabolically stable than S-HFBA
2 | CC(O)C(=O)Nc1ccc(C(F)(F)F)cc1C(=O)O (stereo not shown) [S-HFBA, 2-(2-Hydroxypropanamido)-5-trifluoromethyl benzoic acid] | 58.5 | superior to aspirin | 10 to 12 | 5.800 ± 7.70 | 17.60 ± 18.9 | 89.90 ± 80.3 | 791.6 ± 519 | 1604 ± 459 | 2470 ± 203 | 2764 ± 248 | 2878 ± 213 | 2944 ± 252 | 26.8 | 170.8 ± 14.1 | 515.4 ± 77.5 | 571.8 ± 95.4 | 652.9 ± 50.7 | 745.6 ± 57.7 | 817.0 ± 90.9 | 8 | Cumulative biliary excretion, share of the dose [5]: 7.4%; Gastrointestinal toxicity compared with aspirin [6]: less; Time period of highest urinary excretion ratio [7]: 0 to 2 h; Cumulative amount in urine ([7]; oral 50 mg kg^−1, 2 h): 1831 ± 253 µg; Cumulative amount in urine ([7]; oral 50 mg kg^−1, 4 h): 2525 ± 285 µg; Cumulative amount in urine ([7]; oral 50 mg kg^−1, 6 h): 2713 ± 185 µg; Cumulative amount in urine ([7]; oral 50 mg kg^−1, 8 h): 3098 ± 279 µg; Cumulative amount in urine ([7]; oral 50 mg kg^−1, 10 h): 3249 ± 294 µg; Cumulative amount in urine ([7]; oral 50 mg kg^−1, 12 h): 3313 ± 319 µg; Cumulative amount in urine ([7]; oral 50 mg kg^−1, 24 h): 3413 ± 251 µg; Cumulative amount in urine ([7]; oral 50 mg kg^−1, 36 h): 3469 ± 216 µg; Cumulative amount in urine ([7]; oral 50 mg kg^−1, 48 h): 3489 ± 225 µg; Cumulative urinary excretion, share of the total dose [7]: 31.7%; Anti-inflammatory activity compared with aspirin [8]: superior to aspirin
3 | CC(O)C(=O)Nc1ccc(C(F)(F)F)cc1C(=O)O (stereo not shown) [HFBA, 2-(2-Hydroxypropanamido)-5-trifluoromethyl benzoic acid] |  |  |  |  |  |  |  |  |  |  |  |  |  |  |  |  |  |  |  | 8 | Bioavailability compared with HPABA [1]: better; Half-life compared with HPABA [1]: longer; Metabolic stability, comparison in words [9]: more metabolically stable than HPABA
